Activity calls are given as the source filed them. The calls are words filed in the database; no cut-off is given here.
Assays:
Rattus norvegicus [1] = assay: Antiinflammatory activity against carrageenan-induced paw edema in Albino rat assessed as oedema inhibition relative to control at 40 mg/kg, po; type: functional
Procedure, shortened: (§1)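 Rats given test compound orally; 30 min later, 0.2 mL of 1% carrageenan in 0.9% NaCl injected subcutaneously into plantar aponeurosis of the hind paw. Paw volume measured by water plethysmometer before and at 3 h. Mean paw-volume increase compared with a carrageenan-only control group of five rats. % inhibition = (1 − Gt/Gc) × 100. Values are means of three determinations.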

Rattus norvegicus [2] = assay: Toxicity in rat assessed as incidence of hyperaemia at 200 mg/kg, po; type: organism-based; design: dose 200 mg/kg, route oral; settings: in vivo
Procedure, shortened: (§2)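 Groups of 10 rats (200–230 g), fasted 24 h, dosed orally; controls untreated. Sacrificed 5 h after dosing. Stomach and small intestine examined under microscope for hyperaemia, epithelial shedding, petechiae, frank haemorrhage, erosion or discrete ulceration with or without perforation. Result expressed as percentage of animals affected.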

Rattus norvegicus [3] = assay: Toxicity in rat assessed as incidence of hyperaemia at 400 mg/kg, po; type: organism-based; design: dose 400 mg/kg, route oral; settings: in vivo; procedure, shortened: as §2
Rattus norvegicus [4] = assay: Antiinflammatory activity against carrageenan-induced paw edema in po dosed Albino rat assessed as oedema inhibition; type: functional
Rattus norvegicus [5] = assay: Antiinflammatory activity against carrageenan-induced paw edema in Albino rat assessed as oedema inhibition relative to control at 20 mg/kg, po; type: functional; procedure, shortened: as §1
Rattus norvegicus [6] = assay: Toxicity in rat assessed as incidence of ulcer at 100 mg/kg, po; type: organism-based; design: dose 100 mg/kg, route oral; settings: in vivo; procedure, shortened: as §2
Rattus norvegicus [7] = assay: Toxicity in rat assessed as incidence of ulcer at 400 mg/kg, po; type: organism-based; design: dose 400 mg/kg, route oral; settings: in vivo; procedure, shortened: as §2
Rattus norvegicus [8] = assay: Toxicity in rat assessed as incidence of hyperaemia at 100 mg/kg, po; type: organism-based; design: dose 100 mg/kg, route oral; settings: in vivo; procedure, shortened: as §2
Rattus norvegicus [9] = assay: Antiinflammatory activity against carrageenan-induced paw edema in Albino rat assessed as oedema inhibition relative to control at 80 mg/kg, po; type: functional; procedure, shortened: as §1
Rattus norvegicus [10] = assay: Toxicity in rat assessed as incidence of ulcer at 200 mg/kg, po; type: organism-based; design: dose 200 mg/kg, route oral; settings: in vivo; procedure, shortened: as §2
[11] = Toxicity in ip dosed Albino mouse; type: organism-based; settings: in vivo, read-out: ALD50
Procedure, shortened: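 Albino mice, 25–30 g, groups of 10, given test compounds intraperitoneally at different dose levels. Mortality per group recorded 24 h after dosing. Approximate 50% lethal dose (ALD50) calculated from mortality data by the Smith method.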

Oryctolagus cuniculus = species on record: Oryctolagus cuniculus; assay: Inhibition of rabbit microsomal COX at 10 uM
Procedure, shortened: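 COX source: microsomal pellet from minced, homogenized rabbit distal colon mucosa in 0.1 M Tris, pH 8.0, used immediately. Microsomes preincubated with test agent 10 min at 37 °C in Tris-HCl pH 8.0 with 2 mM glutathione, 5 mM L-tryptophan and 1 µM haematin. Then 20 µM arachidonic acid plus [1-14C] tracer added for 5 min at 37 °C. PGE2 separated by isocratic HPLC; co-eluting radioactivity counted by scintillation. % inhibition calculated versus paired controls.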

SMILES	inhibition in vivo at 40 mg/kg (Rattus norvegicus [1])	Activity (Rattus norvegicus [2])	Activity (Rattus norvegicus [3])	ED50 (Rattus norvegicus [4])	inhibition in vivo at 20 mg/kg (Rattus norvegicus [5])	Activity (Rattus norvegicus [6])	Activity (Rattus norvegicus [7])	Activity (Rattus norvegicus [8])	inhibition in vivo at 80 mg/kg (Rattus norvegicus [9])	Activity (Rattus norvegicus [10])	LD50 [11]	inhibition (Oryctolagus cuniculus)	Activity (Oryctolagus cuniculus)
O=C(Oc1ccc(Cl)cc1C(=O)c1cccc(Cl)c1Cl)c1ccccc1	29.8%	90%	100%	63.6 mg/kg	21.1%	10%	40%	70%	63.8%	20%	> 1000 mg/kg	40%	
Cc1ccc(OC(=O)c2ccccc2)c(C(=O)c2cccc(F)c2)c1	30.2%	40%	50%	75.5 mg/kg	18.5%	50%	75%	25%	40.5%	65%	> 1000 mg/kg		inactive
Cc1ccc(OC(=O)c2ccccc2)c(C(=O)c2ccccc2)c1	29.9%	60%	100%	78.6 mg/kg	15.1%	10%	40%	40%	56.4%	20%	> 1000 mg/kg	20%	
Cc1ccc(C(=O)Oc2ccc(C)cc2C(=O)c2ccc(C)cc2)cc1	30.5%	60%	80%	76.2 mg/kg	20.6%	10%	20%	40%	60.1%	15%	> 1000 mg/kg	65%	
Cc1ccc(C(=O)Oc2ccc(Cl)cc2C(=O)c2ccc(Cl)cc2)cc1	30.4%	70%	100%	60.5 mg/kg	29.2%	10%	20%	50%	77.1%	15%	> 1000 mg/kg	85%	
O=C(Oc1ccc(Cl)cc1C(=O)c1ccc(Cl)cc1)c1ccc(Cl)cc1	48.5%	80%	100%	65.5 mg/kg	35.5%	5%	15%	60%	60.1%	10%	> 1000 mg/kg	60%	
Cc1ccc(C(=O)Oc2ccc(F)cc2C(=O)c2ccc(C)cc2)cc1	35.5%	55%	90%	70.1 mg/kg	20.5%	20%	45%	30%	50.5%	25%	> 1000 mg/kg	30%	
Cc1ccc(OC(=O)c2ccccc2C)c(C(=O)c2ccccc2C)c1	33.9%	70%	90%	78.9 mg/kg	17.5%	20%	40%	50%	64.8%	30%	> 1000 mg/kg	70%	
CC(=O)Oc1ccccc1C(=O)O [ASPIRIN]	30.5%	55%	85%	95.5 mg/kg	29.5%	75%	85%	25%	55.1%	90%		95%	
Cc1ccc(C(=O)Oc2ccc(C)cc2C(=O)c2ccccc2)cc1	29.4%	35%	55%	75.5 mg/kg	15.5%	45%	80%	20%	46.5%	55%	> 1000 mg/kg		inactive
Cc1ccc(C(=O)c2cc(F)ccc2OC(=O)c2ccc(Cl)cc2)cc1	44.6%	70%	90%	76.2 mg/kg	16.6%	15%	25%	50%	64.1%	20%	> 1000 mg/kg	70%	
Cc1ccc(C(=O)c2cc(C)ccc2OC(=O)c2ccc(Cl)cc2)cc1	46.5%	50%	75%	57.3 mg/kg	31.4%	15%	18%	25%	85.5%	25%	> 1000 mg/kg		inactive
CCCCC1C(=O)N(c2ccccc2)N(c2ccccc2)C1=O [PHENYLBUTAZONE]	33%	50%	80%		30.1%	35%	90%	25%	55.1%	65%		85%	
Cc1ccc(OC(=O)c2ccccc2)c(C(=O)c2ccc(Cl)cc2)c1	24.2%	40%	60%	77.9 mg/kg	14.7%	40%	80%	20%	47.5%	50%	> 1000 mg/kg		inactive
Cc1ccc(OC(=O)c2cccc(Cl)c2)c(C(=O)c2cccc(Cl)c2)c1	29.9%	40%	50%	55.7 mg/kg	15.1%	50%	75%	25%	56.4%	65%	> 1000 mg/kg		inactive
O=C(Oc1ccc(Br)cc1C(=O)c1ccc(Cl)cc1)c1ccc(Cl)cc1	46.5%	70%	100%	61.5 mg/kg	23.4%	5%	25%	50%	77.1%	10%	> 1000 mg/kg	87%	
